# KCNQ1 act – potentiators or activators of KCNQ1 channel, primary screen, cell-based, thallium flux, high-throughput | Potassium voltage-gated channel subfamily KQT member 1 (Homo sapiens), P51787 | CHO-K1 KCNQ1, thallium flux FluxOR fluorescence; hits give high values | B-score at 10 µM | 310,000 tested, 0.35% active | AID 2648, 2010;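 active = fluorescence ratio B-score, a plate-corrected score, at least three library SD, with initial intensity B-score within 5 SD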
#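 assay system = CHO-K1 cells stably expressing KCNQ1 | medium = assay buffer, equal DMSO in all wells | timing = 37 °C overnight plating, 90-min dark dye load, 20-min compound pretreatment | measured by = kinetic FluxOR thallium fluorescence, 10-s 1-Hz baseline, 110-s post-stimulus read | measure = fluorescence change relative to baseline, converted to B score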
# Kir21 block – inhibitors of mouse Kir2.1 inward-rectifier potassium channel | HEK293-Kir2.1, FluxOR thallium flux fluorescence; hits give low values | Inward rectifier potassium channel 2 (Mus musculus), P35561 | B-score at 10 µM | AID 1672, 2009 | 310,000 tested, 0.85% active;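 active = fluorescence ratio B-score at or below minus 3 SD of library scores, with starting-brightness B-score within 2 SD, cut at about -4.2 in these data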;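 note: channel flux triggered by added potassium and thallium sulfate stimulus; B-score of peak minus minimum fluorescence over baseline after thallium stimulus; more negative B-score means stronger Kir2.1 block with less thallium influx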
# KCNK3 inh – human KCNK3 channel inhibitors, primary screen, CHO cells, FluxOR thallium flux, B-score | Potassium channel subfamily K member 3 (Homo sapiens), O14649 | FluxOR fluorescence; hits give low values | B-score at 10 µM | 340,000 tested, 0.84% active;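 active = B-score under library mean minus 4 SD, starting fluorescence ratio at most library mean plus 5 SD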;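 note: more negative B-score means stronger inhibition of thallium flux through KCNK3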
# hERG rescue – hERG rescue from dofetilide block, primary screen, cell-based, CHO-hERG, FluxOR thallium flux, dofetilide IC70. Voltage-gated inwardly rectifying potassium channel KCNH2 (Homo sapiens), Q12809. dofetilide IC70 present. activation (rescue from dofetilide block), less the hit threshold, % at 10 µM. 310,000 tested, 0.51% active. AID 1511, 2009;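 active = activation above the mean of controls blocked by dofetilide plus 5 SD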;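 note: thallium influx through hERG after potassium depolarization seen as dye fluorescence rise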
# KCNK9 block – KCNK9 potassium channel inhibitors, primary screen, HEK293 cells, thallium flux | B-score at 10 µM | Potassium channel subfamily K member 9 (Homo sapiens), Q9NPC2 | FluxOR thallium flux fluorescence; hits give low values | 310,000 tested, 1.2% active;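 active = ratio B-score over 3 SD below the library mean, with starting fluorescence within 5 SD of its mean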;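 note: negative B-score means less thallium flux so channel inhibition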
# KCNQ1 block – inhibitors of human KCNQ1 channel, primary screen, cell-based, thallium flux, high-throughput; Potassium voltage-gated channel subfamily KQT member 1 (Homo sapiens), P51787; CHO-K1 KCNQ1, FluxOR thallium flux fluorescence; hits give high values; B-score at 10 µM; 310,000 tested, 1.3% active; AID 2642, 2010;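 active = compounds whose thallium flux B-score, printed positive for inhibition, exceeds three library SD while starting fluorescence stays within three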;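 note: channel opened by potassium depolarization with thallium stimulus after 20 min compound exposure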
# KCNQ1 block val – KCNQ1 potassium channel inhibitors, confirmation, cell-based, Tl flux, duplicate. shares compounds with KCNQ1 block. AID 588353, 2011. KCNQ1 cell line, FluxOR thallium flux fluorescence. 1,600 tested, 93% active. inhibition, % at 10 µM;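 active = primary screen active, with duplicate mean exceeding buffer control mean plus 3 SD of buffer wells, cut at about 28% in these data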
# CHO Tl flux – thallium flux effects in parental CHO cells, counter-screen for KCNQ1 inhibitor project, cell-based, Tl flux; shares compounds with KCNQ1 block; parental CHO-K1, FluxOR thallium flux fluorescence ratio; hits give low values; zero means no signal rise above baseline; fluorescence ratio (Tl flux) at 10 µM; 1,600 tested, 21% active; AID 588366, 2011;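 active = mean of duplicate thallium-flux fluorescence ratios in parental host cells more than 5 SD below the buffer control mean, cut at about 0.38 in these data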;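 note: ratio is peak minus minimum fluorescence divided by baseline fluorescence; actives read low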
# KCNQ1 ephys val – KCNQ1 channel inhibitors, confirmation, orthogonal assay, cell-based, automated electrophysiology; KCNQ1-CHO cells, automated patch clamp current; shares compounds with KCNQ1 block; 490 tested, 20% active; calls only at 10 µM;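 active = KCNQ1 current drop exceeding 3 SD of negative control wells, seen in both duplicate runs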;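 note: steady state current during a 2 s step from -80 to +40 mV; negative values mean current inhibition and positive values mean potentiation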
# KCNQ2 inh – KCNQ2 channel inhibition, selectivity assay for KCNQ1 inhibitor project, cell-based; shares compounds with KCNQ1 block; KCNQ2 cells, FluxOR thallium flux fluorescence; inhibition, % at 10 µM; 1,600 tested, 71% active; AID 651746, 2012;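 active = mean percent inhibition of the KCNQ2 thallium signal more than 5 SD above the buffer-only control wells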;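 note: KCNQ2 expressed in CHO cells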
# KCNQ1-KCNE1 inh – KCNQ1/KCNE1 channel inhibition, selectivity assay for KCNQ1 inhibitor project, CHO-K1 cells, thallium flux, FluxOR; shares compounds with KCNQ1 block; FluxOR thallium flux fluorescence; inhibition, % at 10 µM; 1,600 tested, 77% active; AID 652147, 2013;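 active = mean percent inhibition of duplicate wells above the buffer-only control mean plus 3 SD of those controls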
# KCNK9 inh conf – KCNK9 potassium channel inhibitors, confirmation, HEK293 cells, thallium flux, duplicate | shares compounds with KCNK9 block | FluxOR thallium flux fluorescence | inhibition, % at 10 µM | 4,900 tested, 43% active | AID 492992, 2010;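 active = thallium signal inhibited by more than 5 SD of the compound-free buffer control wells, on both duplicate plates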
# Kir2-1 spec – mouse Kir2.1 channel inhibition, confirmation, selectivity assay for KCNK9 modulator project, cell-based, HEK293, thallium flux. shares compounds with KCNK9 block. Kir2.1 cells, FluxOR thallium flux fluorescence. inhibition, % at 10 µM. 4,900 tested, 4% active. AID 492993, 2010;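 active = thallium signal drop more than 5 SD beyond the mean of the no-compound control wells, seen in both duplicate plates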;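 note: signal is fluorescence rise after thallium addition divided by baseline fluorescence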
# HEK293 Tl ctr – thallium flux in non-induced HEK293 cells, confirmation, counter-screen for KCNK9 inhibitor project, cell-based, second counter screen, non-induced KCNK9-HEK293. shares compounds with KCNK9 block. inhibition, % at 10 µM. 4,900 tested, 40% active. FluxOR thallium flux;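 active = thallium signal drop beyond 5 SD of the untreated control mean, on both duplicate plates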
# A number is an active result; – = inactive; · = not tested or not shown; + = active, no number. The list is not random: actives were taken first. Their share in the collection is about 3.8%.
SMILES,KCNQ1 act,Kir21 block,KCNK3 inh,hERG rescue,KCNK9 block,KCNQ1 block,KCNQ1 block val,CHO Tl flux,KCNQ1 ephys val,KCNQ2 inh,KCNQ1-KCNE1 inh,KCNK9 inh conf,Kir2-1 spec,HEK293 Tl ctr
NC(=O)CCN1CCC(c2nc3ccccc3s2)CC1,–,–,–,–,–,–,·,·,·,·,·,·,·,·
COC(=O)C(Cc1c[nH]c2ccccc12)NC(=O)C(=O)c1c[nH]c2ccccc12 (stereo not drawn),–,–,–,–,-11.9,7,68.0,–,·,83.7%,108.0%,–,–,–
Cc1nn(CC2CC2)c(=O)n1-c1ccc(Oc2ccccc2)cc1,–,–,–,–,–,–,·,·,·,·,·,–,–,–
CC1(C)Cc2c(C#N)c(N3CCN(C(=O)c4ccccc4)CC3)nc(Cc3ccccc3)c2CO1,–,–,–,–,–,10,105.5,–,–,111.0%,128.0%,–,–,–
N#CCCN(C(=O)COC(=O)c1cc(=O)[nH]c2ccccc12)c1ccccc1,·,·,–,·,·,·,·,·,·,·,·,·,·,·
O=S(=O)(c1cccc(S(=O)(=O)N2CCCC2)c1)N1CCCCC1,–,–,–,–,–,–,·,·,·,·,·,·,·,·
O=C(/C=C/c1ccccc1Cl)c1ccc[nH]1,–,–,–,–,–,–,·,·,·,·,·,·,·,·
Cc1ccc(CCNC(=O)c2sc3nc4n(c(=O)c3c2C)CCC4)cc1,–,–,–,–,–,–,·,·,·,·,·,·,·,·
O=C1c2ccccc2OC2(C=Cc3ccccc3O2)N1Cc1ccccc1 (stereo not drawn),–,–,–,–,-13.7,7,116.0,0.376,·,109.0%,157.5%,46.5%,–,34.0%
Fc1ccccc1Cc1noc(CN(Cc2ccccn2)CC2CCCO2)n1 (stereo not drawn),–,–,–,–,–,–,·,·,·,·,·,·,·,·
O=C(CNC1CCCCCC1)Nc1ccccc1N1CCCCC1,–,–,–,–,–,–,·,·,·,·,·,·,·,·
Cc1csc(NC(=O)c2c(O)c3c(n(CC(C)C)c2=O)CCCC3)n1,–,–,-9.8,–,-14,10,104,–,–,108%,90%,55%,–,35%

# Bioassay records (PubChem BioAssay)
